Reference: ChEMBL document CHEMBL4312005, “Optimization of pyrrolizine-based Schiff bases with 4-thiazolidinone motif: Design, synthesis and investigation of cytotoxicity and anti-inflammatory potency” (Eur J Med Chem, 2020)
pIC50: −log10 of the molar value.

Tests used:
HT-29 = assay: Antiproliferative activity against human HT-29 cells assessed as reduction in cell growth incubated for 72 hrs by MTT assay; format: functional, cell-based; conditions: HT-29, 72 h
Outline: (§1)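 MTT assay on MCF-7, A2780, HT29 and normal MRC5 fibroblast lines (ATCC) grown in DMEM with 10% FBS. Cells exposed to compounds for 72 h, then reduced MTT read at 570 nm.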

MRC5 = assay: Cytotoxicity against human MRC5 cells assessed as reduction in cell growth incubated for 72 hrs by MTT assay; format: cell-based; conditions: MRC5, 72 h; outline: as §1
[1] = target: AMP-activated protein kinase (AMPK) alpha-1/beta-1/gamma-1 (Homo sapiens) (UniProt P54619+Q9Y478+Q13131); assay: Inhibition of recombinant human C-terminal His-tagged full length AMPK alpha1/beta1/gamma1 expressed in baculovirus infected Sf9 insect cells assessed as enzyme activity incubated for 15 mins by [gamma-33]ATP based scintillation counting method relative to control; design: scale not given: the % may be the effect or the level left
[2] = target: T1, Aurora kinase A (Homo sapiens) (UniProt O14965); assay: Inhibition of recombinant human N-terminal GST-tagged full length Aurora A expressed in baculovirus infected Sf9 insect cells assessed as enzyme activity incubated for 15 mins by [gamma-33]ATP based scintillation counting method relative to control; design: scale not given: the % may be the effect or the level left
T1 sequence (whole entry): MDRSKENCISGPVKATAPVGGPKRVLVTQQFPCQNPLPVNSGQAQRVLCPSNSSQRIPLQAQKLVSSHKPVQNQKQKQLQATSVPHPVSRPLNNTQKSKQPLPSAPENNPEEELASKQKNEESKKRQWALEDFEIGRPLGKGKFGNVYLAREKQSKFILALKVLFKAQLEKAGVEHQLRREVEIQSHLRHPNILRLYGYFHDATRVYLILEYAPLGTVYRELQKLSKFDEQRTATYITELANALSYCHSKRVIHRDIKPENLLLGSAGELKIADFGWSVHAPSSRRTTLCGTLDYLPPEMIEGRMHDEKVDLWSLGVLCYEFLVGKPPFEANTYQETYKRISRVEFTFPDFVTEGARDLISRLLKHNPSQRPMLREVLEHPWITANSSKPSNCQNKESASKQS

[3] = target: Tyrosine-protein kinase Blk (Homo sapiens) (UniProt P51451); assay: Inhibition of recombinant human N-terminal GST-tagged full length BLK expressed in baculovirus infected Sf9 insect cells assessed as enzyme activity incubated for 15 mins by [gamma-33]ATP based scintillation counting method relative to control; design: scale not given: the % may be the effect or the level left
[4] = target: T2, Rhodopsin kinase GRK1 (Homo sapiens) (UniProt Q15835); assay: Inhibition of GRK1 (unknown origin) assessed as enzyme activity incubated for 15 mins by [gamma-33]ATP based scintillation counting method relative to control; design: scale not given: the % may be the effect or the level left
T2 sequence (whole entry): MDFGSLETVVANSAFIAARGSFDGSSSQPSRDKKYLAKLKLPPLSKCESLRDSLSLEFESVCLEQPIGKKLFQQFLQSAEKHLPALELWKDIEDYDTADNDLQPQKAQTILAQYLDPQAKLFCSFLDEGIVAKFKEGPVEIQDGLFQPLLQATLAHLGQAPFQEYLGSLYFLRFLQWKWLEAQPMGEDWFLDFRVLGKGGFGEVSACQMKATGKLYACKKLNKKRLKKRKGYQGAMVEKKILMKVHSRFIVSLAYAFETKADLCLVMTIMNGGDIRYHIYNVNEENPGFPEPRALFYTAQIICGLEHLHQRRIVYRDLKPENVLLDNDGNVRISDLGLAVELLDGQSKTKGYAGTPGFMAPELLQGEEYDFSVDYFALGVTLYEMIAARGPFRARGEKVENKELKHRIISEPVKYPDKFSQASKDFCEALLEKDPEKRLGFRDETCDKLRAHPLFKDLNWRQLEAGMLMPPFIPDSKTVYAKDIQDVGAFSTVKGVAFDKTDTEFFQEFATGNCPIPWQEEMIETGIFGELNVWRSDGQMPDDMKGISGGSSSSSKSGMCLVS

[5] = target: T3, Serine/threonine-protein kinase Nek1 (Homo sapiens) (UniProt Q96PY6); assay: Inhibition of recombinant human N-terminal GST-tagged full length NEK1 expressed in baculovirus infected Sf9 insect cells assessed as enzyme activity incubated for 15 mins by [gamma-33]ATP based scintillation counting method relative to control; design: scale not given: the % may be the effect or the level left
T3 sequence (whole entry): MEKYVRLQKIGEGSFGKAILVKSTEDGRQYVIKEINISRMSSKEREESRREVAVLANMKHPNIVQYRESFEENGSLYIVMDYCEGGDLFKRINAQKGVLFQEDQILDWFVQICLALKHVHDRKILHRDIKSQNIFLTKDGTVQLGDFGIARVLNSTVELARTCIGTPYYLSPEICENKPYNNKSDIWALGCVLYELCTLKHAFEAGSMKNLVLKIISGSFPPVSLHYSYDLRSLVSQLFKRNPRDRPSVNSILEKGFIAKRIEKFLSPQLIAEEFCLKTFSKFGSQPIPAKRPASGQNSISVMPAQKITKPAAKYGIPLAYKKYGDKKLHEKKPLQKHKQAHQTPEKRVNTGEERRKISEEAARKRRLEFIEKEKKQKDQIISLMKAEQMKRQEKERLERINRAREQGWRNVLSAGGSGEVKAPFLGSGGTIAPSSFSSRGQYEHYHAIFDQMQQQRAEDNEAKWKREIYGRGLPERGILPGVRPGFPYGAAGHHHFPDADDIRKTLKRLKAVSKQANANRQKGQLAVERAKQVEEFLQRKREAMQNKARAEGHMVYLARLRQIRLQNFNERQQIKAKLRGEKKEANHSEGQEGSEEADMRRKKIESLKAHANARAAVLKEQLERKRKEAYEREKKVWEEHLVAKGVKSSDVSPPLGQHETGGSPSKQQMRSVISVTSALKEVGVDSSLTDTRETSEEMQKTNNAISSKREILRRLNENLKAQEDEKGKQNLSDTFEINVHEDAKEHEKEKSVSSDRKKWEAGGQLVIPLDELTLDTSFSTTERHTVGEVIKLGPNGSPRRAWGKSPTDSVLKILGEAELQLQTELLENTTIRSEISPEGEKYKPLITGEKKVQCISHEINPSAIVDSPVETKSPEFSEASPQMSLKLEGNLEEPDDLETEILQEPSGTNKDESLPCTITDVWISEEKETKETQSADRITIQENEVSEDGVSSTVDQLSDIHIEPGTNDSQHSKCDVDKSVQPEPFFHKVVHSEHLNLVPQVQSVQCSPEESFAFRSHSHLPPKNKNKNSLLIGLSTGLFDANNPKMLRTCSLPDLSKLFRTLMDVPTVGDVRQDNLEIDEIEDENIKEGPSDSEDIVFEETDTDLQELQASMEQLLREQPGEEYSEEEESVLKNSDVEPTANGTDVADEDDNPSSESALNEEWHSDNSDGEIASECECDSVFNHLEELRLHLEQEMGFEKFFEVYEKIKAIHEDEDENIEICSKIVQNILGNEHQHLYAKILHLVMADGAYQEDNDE

[6] = target: Cyclin-dependent kinase 2 (Homo sapiens, UniProt P24941); assay: Inhibition of CDK2 (unknown origin) incubated for 40 mins by ADP-glo assay

Tyrosine-protein kinase Blk (Homo sapiens), sequence (P51451 2-505 limits assumed): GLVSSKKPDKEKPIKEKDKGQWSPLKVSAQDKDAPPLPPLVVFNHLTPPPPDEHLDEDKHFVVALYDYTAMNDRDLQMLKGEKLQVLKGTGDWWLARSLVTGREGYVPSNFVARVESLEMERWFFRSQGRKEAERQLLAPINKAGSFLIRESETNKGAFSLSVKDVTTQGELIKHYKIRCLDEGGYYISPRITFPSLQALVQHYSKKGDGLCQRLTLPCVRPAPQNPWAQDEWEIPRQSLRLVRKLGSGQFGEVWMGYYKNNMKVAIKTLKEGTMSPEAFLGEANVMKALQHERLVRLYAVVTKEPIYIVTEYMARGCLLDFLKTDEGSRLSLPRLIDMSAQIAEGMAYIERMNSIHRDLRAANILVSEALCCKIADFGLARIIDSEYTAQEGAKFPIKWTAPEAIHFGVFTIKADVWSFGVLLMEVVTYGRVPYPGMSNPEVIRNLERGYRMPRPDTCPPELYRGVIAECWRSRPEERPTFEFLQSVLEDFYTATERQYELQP
AMP-activated protein kinase (AMPK) alpha-1/beta-1/gamma-1 (Homo sapiens), sequence (P54619 whole entry): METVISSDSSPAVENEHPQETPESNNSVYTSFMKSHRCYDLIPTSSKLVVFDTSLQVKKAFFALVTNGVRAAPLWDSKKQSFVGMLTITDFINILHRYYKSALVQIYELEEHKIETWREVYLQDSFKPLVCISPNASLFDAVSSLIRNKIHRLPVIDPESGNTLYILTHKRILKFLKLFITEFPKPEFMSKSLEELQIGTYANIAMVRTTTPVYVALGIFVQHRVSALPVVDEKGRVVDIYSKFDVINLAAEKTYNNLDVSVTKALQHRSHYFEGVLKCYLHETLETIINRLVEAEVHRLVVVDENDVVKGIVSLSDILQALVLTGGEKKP
AMP-activated protein kinase (AMPK) alpha-1/beta-1/gamma-1 (Homo sapiens), sequence (Q13131 whole entry partner): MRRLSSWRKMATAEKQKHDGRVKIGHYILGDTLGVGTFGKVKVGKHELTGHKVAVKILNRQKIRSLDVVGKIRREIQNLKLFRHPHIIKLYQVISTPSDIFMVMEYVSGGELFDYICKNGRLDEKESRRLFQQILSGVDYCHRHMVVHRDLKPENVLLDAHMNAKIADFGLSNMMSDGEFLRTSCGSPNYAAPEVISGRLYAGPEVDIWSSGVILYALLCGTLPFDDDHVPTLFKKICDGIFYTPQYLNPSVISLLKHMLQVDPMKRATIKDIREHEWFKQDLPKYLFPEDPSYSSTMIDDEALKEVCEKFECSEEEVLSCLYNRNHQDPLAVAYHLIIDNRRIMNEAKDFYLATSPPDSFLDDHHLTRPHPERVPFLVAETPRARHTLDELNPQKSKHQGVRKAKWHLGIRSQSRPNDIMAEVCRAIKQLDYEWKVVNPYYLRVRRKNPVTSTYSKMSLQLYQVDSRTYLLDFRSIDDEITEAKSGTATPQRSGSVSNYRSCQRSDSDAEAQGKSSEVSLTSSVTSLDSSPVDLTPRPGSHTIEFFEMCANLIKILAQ
AMP-activated protein kinase (AMPK) alpha-1/beta-1/gamma-1 (Homo sapiens), sequence (Q9Y478 2-270 partner limits assumed): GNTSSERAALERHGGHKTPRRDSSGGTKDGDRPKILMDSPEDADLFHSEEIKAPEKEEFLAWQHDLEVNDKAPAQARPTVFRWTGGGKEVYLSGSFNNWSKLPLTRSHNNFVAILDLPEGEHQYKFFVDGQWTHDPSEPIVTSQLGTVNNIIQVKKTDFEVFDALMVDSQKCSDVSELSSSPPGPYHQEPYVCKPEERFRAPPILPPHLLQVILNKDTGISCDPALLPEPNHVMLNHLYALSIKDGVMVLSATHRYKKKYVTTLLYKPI

pIC50 (HT-29) | Activity [1] [%] | Activity [2] [%] | Activity [3] [%] | Activity [4] [%] | Activity [5] [%] | pIC50 [6] | Structure (SMILES) | pIC50 (MRC5)
6.22 | 2 | -11 | 26 | -9 | 10 | 6.20 | CCC1SCC(=O)N1c1c(C#N)c2n(c1C(=O)Nc1ccccc1)CCC2 (stereo not drawn) | 6.20
6.70 | -4 | -8 | -32 | -10 | -1 | 6.24 | CC/C=N/c1c(C#N)c2n(c1C(=O)Nc1ccccc1)CCC2 | 5.50
– | 18 | -38 | -3 | 2 | – | – | Cc1ccc(NC(=O)c2ccc(CN3CCN(C)CC3)cc2)cc1Nc1nccc(-c2cccnc2)n1 | –
6.17 | 12 | 1 | 7 | 1 | -14 | 5.90 | CC(C)C/C=N/c1c(C#N)c2n(c1C(=O)Nc1ccc(Br)cc1)CCC2 | 4.59
